High-throughput results (PubChem)
Apaf-1 inh = blocks human Apaf-1 apoptosome activity | O14727 | reconstituted apoptosome caspase-3 activity, DEVD-Rh110 fluorescence | inhibition, % at 20 µM | actives 0.71% (n = 330,000) | AID 489030; active means inhibition of at least 40% at 20 µM
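detection = Rh110 fluorescence intensity | test system = biochemical Apaf-1 apoptosome reconstitution | also added = cytochrome c and DEVD-Rh110 substrate | schedule = 30 min plus 50 min, RT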
UBC13 polyUb = human UBC13 polyubiquitination inhibition. P61088. UBC13 polyubiquitin chain formation, TR-FRET. inhibition, % at 20 µM. actives 0.47% (n = 330,000); in the data active means inhibition above about 45%, passing the limit was not always enough
UPR XBP1 act = activators of adaptive arm of unfolded protein response (XBP1); CHO-XBP1 luciferase reporter, IRE1-XBP1 UPR activation, luminescence; percent of tunicamycin response, DMSO as zero; activation, % at 20 µM; actives 0.33% (n = 330,000);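 active means versus positive control, 20 µM dose yields 30% or more activation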
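Material: CHO-XBP1 cells stably carrying IRE1-XBP1-driven luciferase reporter | Medium: F12 with 10% serum | Compound dosing: 20 µM single concentration, DMSO 1% | Incubation: Overnight seeding at 37 °C, 6 h compound treatment at 37 °C | Detection: Steady-Glo luminescence read | Read-out basis: % activation of reporter signal versus tunicamycin and DMSO controls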
CHOP UPR activ = activators of apoptotic arm of unfolded protein response (CHOP); AID 449763; activation, % at 10 µM; CHO-CHOP luciferase reporter, UPR activation, luminescence; percent of tunicamycin response over DMSO baseline; actives 0.34% (n = 330,000);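 active means at 10 µM dose, activation of 40% or more, normalized to positive control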
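Dosing – one dose, 10 µM in 0.5% DMSO · System – CHO-CHOP cells, stable luciferase reporter of PERK-eIF2a-CHOP signalling · Input – 500 cells/well · Control set – tunicamycin 10 µg/mL final as positive, DMSO-only wells as negative · Timing – 6 h compound treatment, 37 °C · Measure – % activation vs tunicamycin · Technique – luminescence read with Steady-Glo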
Mdm2 MdmX PPI = human Mdm2/MdmX binding inhibition; O15151+Q00987; SaOS-2 split-luciferase Mdm2/MdmX complementation, luminescence; inhibition, % at 8 µM; actives 3% (n = 330,000); AID 485346;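 active means inhibition of at least 50% at 8 µM in the primary screen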
Target sequence (O15151 whole entry, looked up): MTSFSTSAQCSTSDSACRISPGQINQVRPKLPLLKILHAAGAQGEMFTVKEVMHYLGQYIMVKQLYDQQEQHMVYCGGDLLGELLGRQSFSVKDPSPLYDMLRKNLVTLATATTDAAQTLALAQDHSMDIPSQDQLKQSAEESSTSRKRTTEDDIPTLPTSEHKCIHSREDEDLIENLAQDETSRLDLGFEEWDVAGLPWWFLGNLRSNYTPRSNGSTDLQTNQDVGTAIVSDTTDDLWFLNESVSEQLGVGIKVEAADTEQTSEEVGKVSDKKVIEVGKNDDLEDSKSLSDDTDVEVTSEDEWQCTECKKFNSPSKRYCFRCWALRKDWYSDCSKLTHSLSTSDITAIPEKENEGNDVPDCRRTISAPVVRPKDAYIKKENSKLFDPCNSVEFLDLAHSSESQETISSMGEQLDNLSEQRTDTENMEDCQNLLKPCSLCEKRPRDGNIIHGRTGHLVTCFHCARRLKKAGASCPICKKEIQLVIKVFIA
Target sequence (Q00987 whole entry, looked up): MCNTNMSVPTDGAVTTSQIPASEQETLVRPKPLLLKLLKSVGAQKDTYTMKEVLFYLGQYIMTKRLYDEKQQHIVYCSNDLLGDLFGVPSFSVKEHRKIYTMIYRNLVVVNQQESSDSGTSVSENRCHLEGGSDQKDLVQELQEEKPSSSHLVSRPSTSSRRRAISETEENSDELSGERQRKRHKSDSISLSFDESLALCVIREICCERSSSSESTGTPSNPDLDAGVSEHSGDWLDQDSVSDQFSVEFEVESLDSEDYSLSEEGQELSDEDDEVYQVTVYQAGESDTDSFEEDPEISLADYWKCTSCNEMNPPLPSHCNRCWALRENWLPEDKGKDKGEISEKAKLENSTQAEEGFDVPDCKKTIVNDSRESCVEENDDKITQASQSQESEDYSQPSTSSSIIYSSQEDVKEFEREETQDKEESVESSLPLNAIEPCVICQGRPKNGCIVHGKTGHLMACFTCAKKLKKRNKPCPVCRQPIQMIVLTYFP
Mdm2-MdmX conf = human Mdm2/MdmX binding inhibition, confirmed; luminescent assay; shares compounds with Mdm2 MdmX PPI; actives 55% (n = 10,000); inhibition, % at 8 µM; in the data active means inhibition above about 40%
FLuc counter = inhibits full-length luciferase, flagging false Mdm2/MdmX hits. inhibition, % at 8 µM. actives 77% (n = 6,200). SaOS-2 full-length luciferase counterscreen, luminescence. shares compounds with Mdm2 MdmX PPI;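 active means mean inhibition at 8 µM reaching about 37%, which flags the compound as non-specific, limit read from the data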;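 further: p53-null SaOS-2 cells with luciferase driven by a doxycycline-inducible promoter; compound on cells about two nights before reading with doxycycline added after day one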
A number is an active result. Shown are actives, neighbours in structure and some others; about 4.1% of the full set was active somewhere.

`CC(=O)c1cc(CN2CCN(C(C)C)C(CCO)C2)cs1` (stereo unspecified) gave Apaf-1 inh inactive, UBC13 polyUb inactive, UPR XBP1 act inactive, CHOP UPR activ inactive and Mdm2 MdmX PPI inactive.
Screening CCc1nnc(NC(=O)c2ccc3c(c2)C(=O)N(CC)C3=O)s1 returned Apaf-1 inh inactive, UBC13 polyUb inactive, UPR XBP1 act inactive, CHOP UPR activ inactive and Mdm2 MdmX PPI inactive.
`COc1cc(/C=C(\C#N)C(=O)NCC2CCCO2)ccc1OCCC(C)C` (stereo unspecified) gave Apaf-1 inh inactive, UBC13 polyUb inactive, UPR XBP1 act inactive, CHOP UPR activ inactive and Mdm2 MdmX PPI inactive.
For O=C(Cc1coc2cc3c(cc12)CCC3)OCC(=O)N1CCCC1=O the results were Apaf-1 inh inactive, UBC13 polyUb inactive, UPR XBP1 act inactive, CHOP UPR activ inactive and Mdm2 MdmX PPI inactive.
Screening C/C(=C\c1ccccc1)C(=O)c1c(C)cc(C)[nH]c1=O returned Apaf-1 inh inactive, UBC13 polyUb inactive, UPR XBP1 act inactive, CHOP UPR activ inactive, Mdm2 MdmX PPI 57.9 and Mdm2-MdmX conf inactive.
For CCCC(=O)Nc1nc(C)c(-c2csc(Nc3cc(OC)ccc3OC)n2)s1 the results were Apaf-1 inh inactive, UBC13 polyUb inactive, UPR XBP1 act inactive, CHOP UPR activ inactive and Mdm2 MdmX PPI inactive.
Screening COc1ccc(-c2nn(-c3ccccc3)cc2C(=O)NC2CCCCC2C)cc1 (stereo unspecified) returned Apaf-1 inh inactive, UBC13 polyUb inactive, UPR XBP1 act inactive, CHOP UPR activ inactive, Mdm2 MdmX PPI 73.8 and Mdm2-MdmX conf inactive.
`COc1ccc(-c2nnc(SCc3nc4ccccc4c(=O)[nH]3)o2)cc1` gave Apaf-1 inh inactive, UBC13 polyUb inactive, UPR XBP1 act inactive, CHOP UPR activ inactive, Mdm2 MdmX PPI 73, Mdm2-MdmX conf 58 and FLuc counter 105.
Cc1cccn2c(Nc3ccccc3)c(-c3ccccn3)nc12 was read as Apaf-1 inh inactive, UBC13 polyUb inactive, UPR XBP1 act inactive, CHOP UPR activ inactive and Mdm2 MdmX PPI inactive.
Cc1ccc(C(=O)NCCn2c(N)c(C#N)c3nc4ccccc4nc32)cc1 was read as Apaf-1 inh inactive, UBC13 polyUb inactive, UPR XBP1 act inactive, CHOP UPR activ inactive and Mdm2 MdmX PPI inactive.
Screening COc1ccc(COc2cc(-c3cccc(OC)c3)nc3ccc(NC(=O)c4cccnc4)cc23)cc1 returned Apaf-1 inh inactive, UBC13 polyUb inactive, UPR XBP1 act inactive, CHOP UPR activ inactive, Mdm2 MdmX PPI 63, Mdm2-MdmX conf 55 and FLuc counter 69.
Cc1ncc(CO)c2c1Oc1nc(-c3ccccc3)nc(SCC(=O)Nc3cccc(O)c3)c1C2 was read as Apaf-1 inh inactive, UBC13 polyUb inactive, UPR XBP1 act inactive, CHOP UPR activ inactive, Mdm2 MdmX PPI 51 and Mdm2-MdmX conf inactive.
`COc1cc(O)cc2cc3c(c(O)c12)C(=O)CC(C)(O)O3` (stereo unspecified) gave Apaf-1 inh inactive, UBC13 polyUb inactive, UPR XBP1 act inactive, CHOP UPR activ inactive, Mdm2 MdmX PPI 56.9, Mdm2-MdmX conf 52.5 and FLuc counter 60.3.
`N#CC1=C(N)C(C#N)(C#N)C(c2cccnc2)C2CC(c3ccccc3)CC=C12` (stereo unspecified) gave Apaf-1 inh inactive, UBC13 polyUb inactive, UPR XBP1 act inactive, CHOP UPR activ inactive, Mdm2 MdmX PPI 62, Mdm2-MdmX conf 61 and FLuc counter inactive.
Screening O=C(NCC1CCCO1)c1cc(-c2ccc(F)cc2)no1 (stereo unspecified) returned Apaf-1 inh inactive, UBC13 polyUb inactive, UPR XBP1 act inactive, CHOP UPR activ inactive and Mdm2 MdmX PPI inactive.
For COc1ccc(CN2CCN(Cc3ccc4cc(F)ccc4n3)CC2CCO)c(C)c1C (stereo unspecified) the results were Apaf-1 inh inactive, UBC13 polyUb inactive, UPR XBP1 act inactive, CHOP UPR activ inactive and Mdm2 MdmX PPI inactive.
Screening Cc1ccc(S(=O)(=O)NCCC(=O)Nc2cccc(Cl)c2)cc1 returned Apaf-1 inh inactive, UBC13 polyUb inactive, UPR XBP1 act inactive, CHOP UPR activ inactive and Mdm2 MdmX PPI inactive.
Cc1ccc2nc(/C(C#N)=C/c3cn[nH]c3-c3ccc(F)cc3)[nH]c2c1 was read as Apaf-1 inh inactive, UBC13 polyUb inactive, UPR XBP1 act inactive, CHOP UPR activ inactive, Mdm2 MdmX PPI 66, Mdm2-MdmX conf 57 and FLuc counter 48.
Screening Cc1nn(C(=O)c2ccc([N+](=O)[O-])cc2)c(C)c1Br returned Apaf-1 inh inactive, UBC13 polyUb inactive, UPR XBP1 act inactive, CHOP UPR activ inactive and Mdm2 MdmX PPI inactive.
For Cc1cc(NC(=O)CSc2nc3c(sc4ccccc43)c(=O)n2CCc2ccccc2)n[nH]1 the results were Apaf-1 inh inactive, UBC13 polyUb inactive, UPR XBP1 act inactive, CHOP UPR activ inactive, Mdm2 MdmX PPI 62 and Mdm2-MdmX conf inactive.
CCc1nc2ccccc2c(C(=O)OCC(=O)Nc2ccc(S(=O)(=O)N3CCOCC3)cc2)c1C was read as Apaf-1 inh inactive, UBC13 polyUb inactive, UPR XBP1 act inactive, CHOP UPR activ inactive and Mdm2 MdmX PPI inactive.
Cc1cc2ccccn2c1C(=O)c1ccc([N+](=O)[O-])o1 was read as Apaf-1 inh inactive, UBC13 polyUb inactive, UPR XBP1 act inactive, CHOP UPR activ inactive, Mdm2 MdmX PPI 64 and Mdm2-MdmX conf inactive.
O=C(CC(c1ccccc1)c1ccccc1)Nc1ccc(Cl)cn1 was read as Apaf-1 inh inactive, UBC13 polyUb inactive, UPR XBP1 act inactive, CHOP UPR activ inactive, Mdm2 MdmX PPI 59, Mdm2-MdmX conf 53 and FLuc counter 61.
CC(=O)c1ccc(Sc2nnnn2-c2ccccc2)c([N+](=O)[O-])c1 was read as Apaf-1 inh inactive, UBC13 polyUb inactive, UPR XBP1 act inactive, CHOP UPR activ inactive, Mdm2 MdmX PPI 85, Mdm2-MdmX conf 58 and FLuc counter inactive.
COc1ccc(CNC(=O)c2ccc(N3CCC4(CC3)CC(c3ccc(Cl)cc3)=NO4)c(N)c2)cc1 was read as Apaf-1 inh inactive, UBC13 polyUb inactive, UPR XBP1 act inactive, CHOP UPR activ inactive and Mdm2 MdmX PPI inactive.
For O=C(Nc1nc(-c2cccc3ccccc23)cs1)c1cnccn1 the results were Apaf-1 inh inactive, UBC13 polyUb inactive, UPR XBP1 act inactive, CHOP UPR activ inactive and Mdm2 MdmX PPI inactive.
